Experimental findings from ChEMBL document CHEMBL1145212, “Fluorinated diaryl sulfides as serotonin transporter ligands: synthesis, structure-activity relationship study, and in vivo evaluation of fluorine-18-labeled compounds as PET imaging agents” (J Med Chem, 2005) are described below.

pKi: −log10 of the molar value.

Test [1] is filed under the species Rattus norvegicus. Briefly: Regional uptake of [18F]AFA in cerebellum of rat pretreated with compound GBR-12935; n=3. The format is functional, organism-based. To be noted: tested as the 18F-labelled form. In outline: (§1)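 Male Sprague-Dawley rats, three per group, received blocker (2 mg/kg iv in saline) or saline only (controls) 10–15 min before about 20 µCi of tail-vein F-18 radioligand. Killed 60 min after tracer. Blood and brain regions weighed and gamma-counted. %ID/g was decay- and tail-corrected; mean ± SD.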

Test [2] concerns the target Sodium-dependent serotonin transporter (Rattus norvegicus) (UniProt P31652). Briefly: Specific binding of [18F]AFA in rat hypothalamus after nisoxetine treatment; n=3. The test is classed as functional, tissue-based. The conditions noted are these: tested as the 18F-labelled form. In outline:
(§2)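 Rats, three per group, were pretreated iv with blocker at 2 mg/kg in saline, or with saline as control, 10–15 min before tail-vein F-18 radioligand (about 20 µCi). Killed at 60 min and regional %ID/g determined. Specific binding = (region activity − cerebellum activity)/cerebellum activity; mean ± SD.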

The species named for test [3] is Rattus norvegicus. Briefly: Regional uptake of [18F]AFA in hypothalamus of rat pretreated with compound GBR-12935; n=3. The format is functional, organism-based. To be noted: tested as the 18F-labelled form. In outline: as §1
Test [4] addresses Sodium-dependent serotonin transporter (Rattus norvegicus) (UniProt P31652). Briefly: Specific binding of [18F]AFA in rat thalamus after GBR-12935 treatment; n=3. To be noted: tested as the 18F-labelled form. The test is classed as functional, tissue-based. In outline:
as §2

For test [5], the species on record is Rattus norvegicus. Briefly: Regional uptake of [18F]AFA in thalamus of rat pretreated with compound nisoxetine; n=3. The test is classed as functional, organism-based. To be noted: tested as the 18F-labelled form. In outline:
as §1

The species named for test [6] is Rattus norvegicus. Briefly: Regional uptake of [18F]AFA in frontal cortex of rat pretreated with compound nisoxetine; n=3. The test is classed as functional, organism-based. To be noted: tested as the 18F-labelled form. In outline: as §1
The species entered for test [7] is Rattus norvegicus. Briefly: Regional uptake of [18F]AFA in hypothalamus of rat pretreated with compound 7d; n=3. The test is classed as functional, organism-based. The conditions noted are these: tested as the 18F-labelled form.
Test [8] has as its target Sodium-dependent serotonin transporter (Rattus norvegicus) (UniProt P31652). Briefly: Specific binding in rat hypothalamus at 60 min postinjection in vivo. The test is classed as functional, organism-based. The conditions noted are these: tested as the 18F-labelled form. In outline: (§3)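 Male Sprague-Dawley rats, n=3 per time point, received about 20 µCi of F-18 radioligand in saline iv by tail vein and were killed at 10–120 min. %ID/g was measured with decay and tail-residual correction. Hypothalamic specific binding = (%ID/g hypothalamus − %ID/g cerebellum)/%ID/g cerebellum; mean ± SD.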

The species named for test [9] is Rattus norvegicus. Briefly: Regional uptake of [18F]AFA in frontal cortex of rat pretreated with compound 7d; n=3. The test is classed as functional, organism-based. The conditions noted are these: tested as the 18F-labelled form.
The species entered for test [10] is Rattus norvegicus. Briefly: Regional uptake of [18F]-AFA in blood of rat pretreated with compound citalopram; n=3. The format is functional, organism-based. The conditions noted are these: tested as the 18F-labelled form. In outline:
as §1

Test [11] concerns the target Sodium-dependent serotonin transporter (Rattus norvegicus) (UniProt P31652). Briefly: Specific binding of [18F]AFA in rat hypothalamus after citalopram treatment; n=3. The format is functional, tissue-based. The conditions noted are these: tested as the 18F-labelled form. In outline: as §2
Test [12] has the same target. Briefly: Specific binding in rat hypothalamus at 10 min postinjection in vivo. The format is functional, organism-based. To be noted: tested as the 18F-labelled form. In outline:
as §3

The species named for test [13] is Rattus norvegicus. Briefly: Regional uptake of [18F]AFA in striatum of rat pretreated with compound 7d; n=3. The test is classed as functional, organism-based. The conditions noted are these: tested as the 18F-labelled form.
Test [14] is filed under the species Rattus norvegicus. Briefly: Regional uptake of [18F]-AFM in thalamus of rat pretreated with compound 7d; n=3. To be noted: tested as the 18F-labelled form.
Test [15] concerns the target Sodium-dependent serotonin transporter (Rattus norvegicus) (UniProt P31652). Briefly: Specific binding of [18F]AFA in rat hippocampus after nisoxetine treatment; n=3. The test is classed as functional, tissue-based. The conditions noted are these: tested as the 18F-labelled form. In outline: as §2
Test [16] shares this target. Briefly: Specific binding in rat hypothalamus at 30 min postinjection in vivo. The test is classed as functional, organism-based. To be noted: tested as the 18F-labelled form. In outline:
as §3

The species entered for test [17] is Rattus norvegicus. Briefly: Regional uptake of [18F]AFA in striatum of rat pretreated with compound citalopram; n=3. The test is classed as functional, organism-based. The conditions noted are these: tested as the 18F-labelled form. In outline:
as §1

Test [18] concerns the target Sodium-dependent serotonin transporter (Rattus norvegicus) (UniProt P31652). Briefly: Specific binding in rat hypothalamus at 120 min postinjection in vivo. The test is classed as functional, organism-based. To be noted: tested as the 18F-labelled form. In outline:
as §3

The species named for test [19] is Rattus norvegicus. Briefly: Regional uptake of [18F]AFA in blood of rat pretreated with compound nisoxetine; n=3. The test is classed as functional, organism-based. To be noted: tested as the 18F-labelled form. In outline:
as §1

The target in test [20] is Sodium-dependent serotonin transporter (Rattus norvegicus) (UniProt P31652). Briefly: Specific binding of [18F]-AFA in rat striatum after citalopram treatment; n=3. The format is functional, tissue-based. The conditions noted are these: tested as the 18F-labelled form. In outline: as §2
Test [21] has the same target. Briefly: Specific binding of [18F]AFA in rat thalamus after nisoxetine treatment; n=3. The conditions noted are these: tested as the 18F-labelled form. The format is functional, tissue-based. In outline: as §2
The target is the same in test [22]. Briefly: Specific binding of [18F]AFA in rat frontal cortex after nisoxetine treatment; n=3. The test is classed as functional, tissue-based. The conditions noted are these: tested as the 18F-labelled form. In outline:
as §2

For test [23], the target named is Sodium-dependent serotonin transporter (Homo sapiens, UniProt P31645). Briefly: In vitro displacement of [3H]paroxetine from human serotonin transporter expressed in HEK293 cells. The format is cell-based.
The species named for test [24] is Rattus norvegicus. Briefly: Regional uptake of [18F]-AFA in striatum of rat pretreated with compound GBR-12935; n=3. The format is functional, organism-based. The conditions noted are these: tested as the 18F-labelled form. In outline:
as §1

Sequence of Sodium-dependent serotonin transporter (Rattus norvegicus) (P31652 whole entry): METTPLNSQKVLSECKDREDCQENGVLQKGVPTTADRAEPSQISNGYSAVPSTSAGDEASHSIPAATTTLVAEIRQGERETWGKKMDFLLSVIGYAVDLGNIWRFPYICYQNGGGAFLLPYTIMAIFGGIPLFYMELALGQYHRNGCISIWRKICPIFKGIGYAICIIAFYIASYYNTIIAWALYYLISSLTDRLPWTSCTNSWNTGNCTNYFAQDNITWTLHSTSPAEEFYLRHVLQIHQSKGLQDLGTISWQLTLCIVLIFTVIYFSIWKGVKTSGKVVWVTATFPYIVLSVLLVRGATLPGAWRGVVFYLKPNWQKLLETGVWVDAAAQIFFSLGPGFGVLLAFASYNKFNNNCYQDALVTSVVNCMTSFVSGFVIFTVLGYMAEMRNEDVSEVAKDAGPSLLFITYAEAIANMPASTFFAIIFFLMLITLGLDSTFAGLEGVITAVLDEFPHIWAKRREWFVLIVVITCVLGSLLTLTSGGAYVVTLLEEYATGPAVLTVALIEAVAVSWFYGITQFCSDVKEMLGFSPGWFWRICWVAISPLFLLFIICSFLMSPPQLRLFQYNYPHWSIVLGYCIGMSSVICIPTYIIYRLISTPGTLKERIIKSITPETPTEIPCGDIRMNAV
Sequence of Sodium-dependent serotonin transporter (P31645 whole entry): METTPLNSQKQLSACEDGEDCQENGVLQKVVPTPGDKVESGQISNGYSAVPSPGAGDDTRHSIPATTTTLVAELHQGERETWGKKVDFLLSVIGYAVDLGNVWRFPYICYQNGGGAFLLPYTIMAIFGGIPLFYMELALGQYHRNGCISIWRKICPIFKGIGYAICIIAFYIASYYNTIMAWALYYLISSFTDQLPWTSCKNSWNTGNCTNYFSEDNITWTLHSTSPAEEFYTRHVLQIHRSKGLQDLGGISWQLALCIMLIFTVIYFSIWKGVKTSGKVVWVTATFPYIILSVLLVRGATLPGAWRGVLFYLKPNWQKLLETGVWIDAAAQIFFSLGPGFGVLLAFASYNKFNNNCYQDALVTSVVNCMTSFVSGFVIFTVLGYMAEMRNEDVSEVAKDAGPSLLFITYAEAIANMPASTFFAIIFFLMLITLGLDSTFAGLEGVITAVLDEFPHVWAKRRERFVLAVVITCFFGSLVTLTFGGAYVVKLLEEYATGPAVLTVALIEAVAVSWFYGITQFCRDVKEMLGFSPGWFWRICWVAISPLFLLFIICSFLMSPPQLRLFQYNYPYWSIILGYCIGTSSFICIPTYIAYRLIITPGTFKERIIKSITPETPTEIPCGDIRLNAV

Consider `CN(C)Cc1ccccc1Sc1ccc(CF)cc1N`, for which the Uptake in the test listed under Rattus norvegicus [1] is 0.13 %ID/g; in the test filed under Rattus norvegicus [3], 0.87 %ID/g; in the test listed under Rattus norvegicus [5], 0.65 %ID/g; in the test filed under Rattus norvegicus [6] it was 0.72 %ID/g; in the test filed under Rattus norvegicus [7], 0.17 %ID/g; in the test listed under Rattus norvegicus [9] it was 0.12 %ID/g. The Uptake came out at 0.12 %ID/g in the test listed under Rattus norvegicus [10]; 0.14 %ID/g in the test filed under Rattus norvegicus [13]; 0.17 %ID/g in the test listed under Rattus norvegicus [14]; 0.12 %ID/g in the test filed under Rattus norvegicus [17]; 0.11 %ID/g in the test listed under Rattus norvegicus [19]; 0.7 %ID/g in the test listed under Rattus norvegicus [24]. The Specific binding was 5.24 %ID/g in test [2]; 4.38 %ID/g in test [4]; 4.56 %ID/g in test [8]; 1.37 %ID/g in test [11]; 0.98 %ID/g in [12]; 2.72 %ID/g in [15]. Besides, the Specific binding in test [16] was 2.27 %ID/g; in test [20] it was 0.52 %ID/g; in test [21] it was 4.71 %ID/g; in test [22] it was 4.02 %ID/g. In addition, the Specific binding (dimensionless ratio) in test [18] came to 8.37. The negative-log Ki (pKi) in test [23] is 8.98.

A word on the pKi: it is the negative decadic logarithm of the Ki, by convention in mol/L.
